According to ChEMBL document CHEMBL4196194, “De Novo Design of α-Helical Lipopeptides Targeting Viral Fusion Proteins: A Promising Strategy for Relatively Broad-Spectrum Antiviral Drug Discovery” (J Med Chem, 2018):
≈ marks a conversion by molar mass, not a printed value. Calls of active or inactive are those of the source. The calls are words filed in the database; no cut-off is given here. Where a SMILES comes first, the peptide text is derived from it. [ ]: non-standard residue; d: D form. The star is where a group is joined. Palmitoyl = CCCCCCCCCCCCCCCC(=O)*; βAla = NCCC(=O)O

Assays:
[1] = Cytotoxicity in human HuH7 cells assessed as reduction in cell viability incubated for 48 hrs by CCK8 assay; assay type: cell-based, Huh-7
In short: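 Huh-7 cells (1 × 10^5 cells/mL suspension seeded) grown 12 h at 37 °C, 5% CO2, then serially diluted peptide added for 48 h; untreated blank and Triton X-100 controls. CCK-8 added for 2 h, absorbance at 450 nm.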

[2] = tested on: Influenza A virus; experiment: Antiviral activity against Influenza A virus (A/Puerto Rico/8/1934(H1N1)) infected in HEK293T cells assessed as inhibition of viral replicon activity incubated for 30 hrs by dual-Glo luciferase assay; assay type: functional, organism-based; conditions: HEK-293T
In short: (§1)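 HEK293T cells (2.5 × 10^4/well) transfected with plasmids for NP, PB1, PB2, PA plus p0LN-S-Luc firefly and pRL-SV40 Renilla reporters; serially diluted compound added 6 h post-transfection, luciferase read after 30 h by Dual-Glo. Activity = firefly/Renilla ratio; % inhibition normalized to positive and negative controls, curve-fitted; three independent measurements.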

[3] = Cytotoxicity in MDCK cells assessed as reduction in cell viability incubated for 72 hrs by cell-titer-Glo cell viability assay; assay type: cell-based, Canis lupus familiaris; conditions: dog
[4] = Selectivity index, ratio of CC50 for cytotoxicity in MDCK cells to EC50 for antiviral activity against Influenza A virus (A/Hong Kong/8/1968([…])) infected in HEK293T cells; assay type: toxicity, cell-based; conditions: dog
[5] = tested on: Influenza A virus; experiment: Antiviral activity against influenza A virus assessed as inhibition of viral replicon activity up to 100 uM incubated for 30 hrs by firefly luciferase reporter gene assay; assay type: functional, organism-based; in short: as §1
[6] = tested on: Influenza A virus; experiment: Inhibition of influenza A virus infected in MDCK cells assessed as inhibition of viral load treated with compound at 0 to 10 hrs post-infection by RT-qPCR method based time of addition assay; assay type: functional
In short: (§2)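 MDCK cells (2.0 × 10^5/well) washed with PBS, virus adsorbed (MOI 0.05) 60 min at 4 °C, washed, then compound present only during 0–10, 0–2, 2–5, 5–8 or 8–10 h postinfection; cultured in fresh medium to 10 h, total RNA extracted, viral load by absolute one-step RT-qPCR; triplicate, versus PBS control.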

[7] = tested on: Influenza A virus; experiment: Inhibition of influenza A virus infected in MDCK cells assessed as inhibition of viral load treated with compound at 0 to 2 hrs post-infection by RT-qPCR method based time of addition assay; assay type: functional; in short: as §2
[8] = tested on: Influenza A virus; experiment: Inhibition of influenza A virus infected in MDCK cells assessed as inhibition of viral load treated with compound at 2 to 5 hrs post-infection by RT-qPCR method based time of addition assay; assay type: functional, organism-based; in short: as §2
[9] = tested on: Influenza A virus; experiment: Inhibition of influenza A virus infected in MDCK cells assessed as inhibition of viral load treated with compound at 5 to 8 hrs post-infection by RT-qPCR method based time of addition assay; assay type: functional, organism-based; in short: as §2
[10] = tested on: Influenza A virus; experiment: Inhibition of influenza A virus infected in MDCK cells assessed as inhibition of viral load treated with compound at 8 to 10 hrs post-infection by RT-qPCR method based time of addition assay; assay type: functional, organism-based; in short: as §2
[11] = target: Hemagglutinin (Influenza A virus (A/Puerto Rico/8/1934(H1N1))) (UniProt P03452); experiment: Inhibition of Influenza A virus (A/Puerto Rico/8/1934(H1N1)) Hemagglutinin 1-induced aggregation of chicken erythrocytes at 0.05 to 100 uM
Chain of Hemagglutinin (Influenza A virus (A/Puerto Rico/8/1934(H1N1))) (P03452 whole entry): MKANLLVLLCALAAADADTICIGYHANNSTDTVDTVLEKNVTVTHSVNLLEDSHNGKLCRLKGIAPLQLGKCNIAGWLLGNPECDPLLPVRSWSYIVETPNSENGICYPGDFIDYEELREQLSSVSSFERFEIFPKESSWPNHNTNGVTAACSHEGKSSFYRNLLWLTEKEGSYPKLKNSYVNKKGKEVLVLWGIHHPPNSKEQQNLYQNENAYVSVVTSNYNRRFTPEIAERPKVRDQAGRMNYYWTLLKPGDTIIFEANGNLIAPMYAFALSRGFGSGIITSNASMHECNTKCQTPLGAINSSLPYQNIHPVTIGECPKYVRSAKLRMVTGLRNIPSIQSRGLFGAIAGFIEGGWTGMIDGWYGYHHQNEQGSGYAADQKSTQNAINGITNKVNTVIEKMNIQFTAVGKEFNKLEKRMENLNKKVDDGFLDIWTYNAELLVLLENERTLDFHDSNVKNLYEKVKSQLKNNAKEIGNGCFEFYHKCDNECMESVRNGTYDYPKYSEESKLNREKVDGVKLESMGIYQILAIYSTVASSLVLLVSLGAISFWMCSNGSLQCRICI

[12] = target: Hemagglutinin (Influenza A virus (A/Puerto Rico/8/1934(H1N1))) (UniProt P03452); experiment: Inhibition of Influenza A virus (A/Puerto Rico/8/1934(H1N1)) Hemagglutinin 2-mediated hemolysis of chicken erythrocytes at acidic pH conditions
[13] = tested on: Middle East respiratory syndrome-related coronavirus; experiment: Binding affinity to MERS-CoV spike protein synthetic peptide HR1P assessed as changes in alpha-helical structures at 10 uM at pH 7.4 by CD spectroscopy
In short: (§3)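 Peptides at 10 μM final. HR1P incubated with test peptide 30 min at 25 °C in 10 mM phosphate, pH 7.4; N66 30 min at 30 °C in 10 mM sodium acetate/10 mM sodium phosphate/150 mM NaCl, pH 5.0; measured at 25 °C. Mean residue ellipticity; helicity from −33000 deg cm2 dmol−1 = 100%.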

[14] = tested on: Influenza A virus; experiment: Binding affinity to influenza A virus hemagglutinin 2 synthetic peptide N66 assessed as changes in alpha-helical structures at 10 uM at pH 5 by CD spectroscopy; in short: as §3
[15] = tested on: Middle East respiratory syndrome-related coronavirus; experiment: Binding affinity to MERS-CoV spike protein synthetic peptide HR1P assessed as melting temperature at 10 uM at pH 7.4 by CD spectroscopy
In short: (§4)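 Thermal unfolding by CD at 222 nm, 10–90 °C at 2 °C/min. Samples held 10 μM peptide: for HR1P in 10 mM phosphate pH 7.4; for N66 in 10 mM sodium acetate with 10 mM sodium phosphate and 150 mM NaCl, pH 5.0.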

[16] = tested on: Influenza A virus; experiment: Binding affinity to influenza A virus hemagglutinin 2 synthetic peptide N66 assessed as melting temperature at 10 uM at pH 5 by CD spectroscopy; in short: as §4
[17] = tested on: Middle East respiratory syndrome-related coronavirus; experiment: Binding affinity to MERS-CoV spike protein synthetic peptide HR1P at pH 7.4 by sedimentation velocity analysis
In short: (§5)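 Complexes at 150 μM final: with HR1P 30 min at 25 °C in 10 mM phosphate pH 7.4; with N66 30 min at 30 °C in sodium acetate/phosphate/NaCl pH 5.0. Sedimentation velocity at 280 nm, 3000 then 60000 rpm, 25 °C; c(s) distribution and molecular weight derived.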

[18] = tested on: Influenza A virus; experiment: Binding affinity to influenza A virus hemagglutinin 2 synthetic peptide N66 at pH 5 by sedimentation velocity analysis; in short: as §5
[19] = tested on: Middle East respiratory syndrome-related coronavirus; experiment: Antiviral activity against MERS-CoV pseudovirus infected in human HuH7 cells treated with 30 mins pre-treated pseudovirus/compopund mixture and measured after 48 hrs by luciferase reporter assay; assay type: functional, organism-based
In short: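 Serially diluted peptide premixed with MERS-CoV pseudovirus 30 min at 37 °C, then added to Huh-7 cells; medium replaced at 12 h postinfection and cells cultured a further 48 h at 37 °C before luciferase read-out.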

[20] = Solubility in pure water at 2 mg by HPLC-UV method; assay type: physicochemical
[21] = AUC (0 to t) in Sprague-Dawley rat at 5 mg/kg, iv administered as single dose by LC-MS/MS analysis; assay type: ADME, organism-based; conditions: in vivo
[22] = tested on: Rattus norvegicus; experiment: MRT (0 to t) in Sprague-Dawley rat at 5 mg/kg, iv administered as single dose by LC-MS/MS analysis; assay type: ADME, organism-based; conditions: in vivo
[23] = Half life in Sprague-Dawley rat at 5 mg/kg, iv administered as single dose by LC-MS/MS analysis; assay type: ADME, organism-based; conditions: in vivo
[24] = tested on: Rattus norvegicus; experiment: Clearance in Sprague-Dawley rat at 5 mg/kg, iv administered as single dose by LC-MS/MS analysis; assay type: ADME, organism-based; conditions: in vivo
[25] = Cmax in Sprague-Dawley rat at 5 mg/kg, iv administered as single dose by LC-MS/MS analysis; assay type: ADME, organism-based; parameters: dose 5 mg/kg, route intravenous; conditions: in vivo
[26] = tested on: Rattus norvegicus; experiment: Volume of distribution at steady state in Sprague-Dawley rat at 5 mg/kg, iv administered as single dose by LC-MS/MS analysis; assay type: ADME, organism-based; conditions: in vivo
[27] = Cytotoxicity in human TZM-bl cells; assay type: cell-based
[28] = tested on: Influenza B virus; experiment: Antiviral activity against Influenza B virus (B/Lee/40); assay type: functional, organism-based; conditions: B/Lee/1940
[29] = tested on: Influenza A virus; conditions: Hong Kong/8/1968(H3N2), 0.1 to 1000 uM

With `CCCCCCCCCCCCCCCC(=O)NCCCC[C@H](NC(=O)CCNC(=O)[C@H](CCCCN)NC(=O)[C@H](CCCCN)NC(=O)[C@H](CCC(N)=O)NC(=O)[C@@H](NC(=O)[C@H](CCC(=O)O)NC(=O)[C@H](CCC(=O)O)NC(=O)[C@@H](NC(=O)[C@H](CCCCN)NC(=O)[C@H](CCCCN)NC(=O)[C@H](CCC(N)=O)NC(=O)[C@@H](NC(=O)[C@H](CCC(=O)O)NC(=O)[C@H](CCC(=O)O)NC(=O)[C@@H](NC(=O)[C@H](CCCCN)NC(=O)[C@H](CCCCN)NC(=O)[C@H](CCC(N)=O)NC(=O)[C@@H](NC(=O)[C@H](CCC(=O)O)NC(=O)[C@H](CCC(=O)O)NC(=O)[C@@H](NC(=O)[C@H](CCCCN)NC(=O)[C@H](CCCCN)NC(=O)[C@H](CCC(N)=O)NC(=O)[C@@H](NC(=O)[C@H](CCC(=O)O)NC(=O)[C@H](CCC(=O)O)NC(=O)[C@@H](NC(=O)[C@H](CCCCN)NC(=O)[C@H](CCCCN)NC(=O)[C@H](CCC(N)=O)NC(=O)[C@@H](NC(=O)[C@H](CCC(=O)O)NC(=O)[C@H](CCC(=O)O)NC(=O)[C@@H](NC(C)=O)[C@@H](C)CC)[C@@H](C)CC)[C@@H](C)CC)[C@@H](C)CC)[C@@H](C)CC)[C@@H](C)CC)[C@@H](C)CC)[C@@H](C)CC)[C@@H](C)CC)[C@@H](C)CC)C(N)=O` (Ac-IEEIQKKIEEIQKKIEEIQKKIEEIQKKIEEIQKK[βAla]K(Palmitoyl)-NH2) the CC50 at 48 h [1] was > 100000 nM, the EC50 [2] was 1730 nM and the CC50 at 72 h [3] was > 100000 nM. For the same compound, the selectivity ratio [4] was > 143, the inhibition [5] was “inactive” and the “inhibition (INH)” value [6] was 60%. For the same compound, the “inhibition (INH)” value [7] was 60%, the inhibition [8] was “inactive” and the inhibition [9] was “inactive”. The inhibition [10] was “inactive”, the inhibition [11] was “inactive” and the inhibition [12] was “Active”. For the same compound, the Activity [13] was “Active”, the Activity [14] was “Active” and the Tm [15] was > 90 °C. For the same compound, the Tm [16] was 83.1 °C, the Activity [17] was “Active” and the Activity [18] was “Active”. For the same compound, the Activity [19] was “Active”, the solubility [20] was 8870 µg/mL (≈ 1830 µM) and the AUC(0-t) [21] was 235 µg·h/mL. The “MRT(t)” value [22] was 4.1 h, the half-life [23] was 6.6 h and the CL [24] was 0.345 mL/min/kg. The Cmax [25] was 97.6 µg/mL, the Vdss [26] was 0.1978 L/kg and the CC50 [27] was > 100000 nM. For the same compound, the EC50 [28] was 1870 nM and the inhibition [29] was “inactive”.
